Assay results from ChEMBL document CHEMBL3864121, “Development of ebsulfur analogues as potent antibacterials against methicillin-resistant Staphylococcus aureus” (Bioorg Med Chem, 2016).
In brackets after ≈: the same amount, converted by molar mass. Activity calls are given as the source filed them. The rule behind the calls is not given here.

Key:
[1] = tested on: Staphylococcus aureus; experiment: Antibacterial activity against methicillin-resistant Staphylococcus aureus S17 measured after overnight incubation by broth double-dilution method; type: functional
Procedure, shortened: (§1)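 MIC by broth double-dilution in liquid Mueller-Hinton medium. Values are reported in µg/mL.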

[2] = tested on: Staphylococcus aureus; experiment: Antibacterial activity against methicillin-resistant Staphylococcus aureus S24 measured after overnight incubation by broth double-dilution method; type: functional; procedure, shortened: as §1
[3] = tested on: Staphylococcus aureus; experiment: Antibacterial activity against methicillin-resistant Staphylococcus aureus G14 measured after overnight incubation by broth double-dilution method; type: functional; procedure, shortened: as §1
[4] = tested on: Staphylococcus aureus; experiment: Antibacterial activity against methicillin-resistant Staphylococcus aureus ATCC 33591 measured after overnight incubation by broth double-dilution method; type: functional; procedure, shortened: as §1
[5] = tested on: Staphylococcus aureus; experiment: Antibacterial activity against methicillin-sensitive Staphylococcus aureus ATCC 25923 measured after overnight incubation by broth double-dilution method; type: functional; procedure, shortened: as §1
[6] = tested on: Staphylococcus aureus; experiment: Antibacterial activity against methicillin-resistant Staphylococcus aureus C7 measured after overnight incubation by broth double-dilution method; type: functional; procedure, shortened: as §1
[7] = tested on: Staphylococcus aureus; experiment: Antibacterial activity against methicillin-resistant Staphylococcus aureus USA300 measured after overnight incubation by broth double-dilution method; type: functional; procedure, shortened: as §1
[8] = tested on: Staphylococcus aureus; experiment: Antibacterial activity against methicillin-resistant Staphylococcus aureus C16 measured after overnight incubation by broth double-dilution method; type: functional; procedure, shortened: as §1
[9] = tested on: Staphylococcus aureus; experiment: Bacteriostatic activity against methicillin-resistant Staphylococcus aureus S22 at 4 times MIC measured after 24 hrs by time kill analysis; type: functional
[10] = tested on: Staphylococcus aureus; experiment: Antibacterial activity against methicillin-resistant Staphylococcus aureus C14 measured after overnight incubation by broth double-dilution method; type: functional; procedure, shortened: as §1
[11] = tested on: Staphylococcus aureus; experiment: Antibacterial activity against methicillin-resistant Staphylococcus aureus S22 measured after overnight incubation by broth double-dilution method; type: functional; procedure, shortened: as §1
[12] = tested on: Staphylococcus aureus; experiment: Antibacterial activity against methicillin-resistant Staphylococcus aureus S14 measured after overnight incubation by broth double-dilution method; type: functional; procedure, shortened: as §1
[13] = tested on: Staphylococcus aureus; experiment: Antibacterial activity against methicillin-resistant Staphylococcus aureus C2 measured after overnight incubation by broth double-dilution method; type: functional; procedure, shortened: as §1
[14] = tested on: Staphylococcus aureus; experiment: Antibacterial activity against methicillin-resistant Staphylococcus aureus USA600 measured after overnight incubation by broth double-dilution method; type: functional; procedure, shortened: as §1
[15] = tested on: Staphylococcus aureus; experiment: Antibacterial activity against methicillin-sensitive Staphylococcus aureus ATCC 29213 measured after overnight incubation by broth double-dilution method; type: functional; procedure, shortened: as §1
[16] = tested on: Staphylococcus aureus; experiment: Antibacterial activity against methicillin-resistant Staphylococcus aureus S22 using 1 10^6CFU/ml measured after overnight incubation by broth double-dilution method; type: functional
[17] = tested on: Staphylococcus aureus; experiment: Antibacterial activity against methicillin-resistant Staphylococcus aureus NRS4 measured after overnight incubation by broth double-dilution method; type: functional; procedure, shortened: as §1
[18] = tested on: Enterococcus; experiment: Antibacterial activity against Vancomycin-resistant Enterococcus measured after overnight incubation by broth double-dilution method; type: functional; procedure, shortened: as §1
[19] = tested on: Staphylococcus aureus; experiment: Bacteriostatic activity against methicillin-resistant Staphylococcus aureus S22 at 0.5 times MIC measured up to 3 to 6 hrs by time kill analysis; type: functional
[20] = tested on: Staphylococcus aureus; experiment: Antibacterial activity against methicillin-resistant Staphylococcus aureus G12 measured after overnight incubation by broth double-dilution method; type: functional; procedure, shortened: as §1
[21] = tested on: Staphylococcus aureus; experiment: Bacteriostatic activity against methicillin-resistant Staphylococcus aureus S22 at MIC measured up to 3 to 6 hrs by time kill analysis; type: functional
[22] = tested on: Mycolicibacterium smegmatis; experiment: Antibacterial activity against Mycobacterium smegmatis MC2-155 measured after overnight incubation by broth double-dilution method; type: functional; details: str. MC2 155; procedure, shortened: as §1
[23] = tested on: Staphylococcus aureus; experiment: Antibacterial activity against methicillin-resistant Staphylococcus aureus G6 measured after overnight incubation by broth double-dilution method; type: functional; procedure, shortened: as §1
[24] = tested on: Staphylococcus aureus; experiment: Antibacterial activity against methicillin-resistant Staphylococcus aureus USA200 measured after overnight incubation by broth double-dilution method; type: functional; procedure, shortened: as §1
[25] = tested on: Staphylococcus aureus; experiment: Antibacterial activity against methicillin-resistant Staphylococcus aureus NRS51 measured after overnight incubation by broth double-dilution method; type: functional; procedure, shortened: as §1
[26] = tested on: Staphylococcus aureus; experiment: Antibacterial activity against methicillin-resistant Staphylococcus aureus 2 measured after overnight incubation by broth double-dilution method; type: functional; procedure, shortened: as §1
[27] = tested on: Staphylococcus aureus; experiment: Antibacterial activity against methicillin-resistant Staphylococcus aureus 1 measured after overnight incubation by broth double-dilution method; type: functional; procedure, shortened: as §1
[28] = tested on: Staphylococcus aureus; experiment: Antibacterial activity against methicillin-resistant Staphylococcus aureus NRS77 measured after overnight incubation by broth double-dilution method; type: functional; procedure, shortened: as §1
[29] = tested on: Staphylococcus epidermidis; experiment: Antibacterial activity against Staphylococcus epidermidis ATCC 35984 measured after overnight incubation by broth double-dilution method; type: functional; details: RP62A
Procedure, shortened: (§2)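 MIC by broth double-dilution in Mueller-Hinton medium. Re-testing at the time-kill inoculum used 1×10^6 CFU/mL.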

[30] = tested on: Enterococcus faecalis; experiment: Antibacterial activity against Enterococcus faecalis ATCC 49533 measured after overnight incubation by broth double-dilution method; type: functional; procedure, shortened: as §2
[31] = tested on: Staphylococcus epidermidis RP62A; experiment: Inhibition of thioredoxin reductase in Staphylococcus epidermidis ATCC 35984 assessed as induction of ROS production at 1 to 4 times MIC measured after 1 hr by DCFH-DA staining-based fluorescence microscopic analysis
Procedure, shortened: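 Untreated cells served as the negative control and 1 mM H2O2 as the positive control. Cells were stained with DCFH-DA (40 µg/mL) and ROS were visualized by fluorescence microscopy.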

[32] = tested on: Staphylococcus aureus; experiment: Antibacterial activity against methicillin-resistant Staphylococcus aureus C19 measured after overnight incubation by broth double-dilution method; type: functional; procedure, shortened: as §1
[33] = tested on: Staphylococcus aureus; experiment: Antibacterial activity against methicillin-resistant Staphylococcus aureus USA100 measured after overnight incubation by broth double-dilution method; type: functional; procedure, shortened: as §1
[34] = tested on: Staphylococcus aureus; experiment: Antibacterial activity against methicillin-resistant Staphylococcus aureus G1 measured after overnight incubation by broth double-dilution method; type: functional; procedure, shortened: as §1
[35] = tested on: Staphylococcus aureus; experiment: Antibacterial activity against methicillin-sensitive Staphylococcus aureus ATCC 6538 measured after overnight incubation by broth double-dilution method; type: functional; procedure, shortened: as §1
[36] = tested on: Enterococcus faecium; experiment: Antibacterial activity against Enterococcus faecium BM4105-RF measured after overnight incubation by broth double-dilution method; type: functional; procedure, shortened: as §1
[37] = tested on: Staphylococcus aureus; experiment: Antibacterial activity against methicillin-resistant Staphylococcus aureus BRS3 measured after overnight incubation by broth double-dilution method; type: functional; procedure, shortened: as §1
[38] = tested on: Enterococcus faecalis; experiment: Antibacterial activity against Enterococcus faecalis ATCC 29212 measured after overnight incubation by broth double-dilution method; type: functional; procedure, shortened: as §2
[39] = tested on: Listeria monocytogenes; experiment: Antibacterial activity against Listeria monocytogenes ATCC 19115 measured after overnight incubation by broth double-dilution method; type: functional; procedure, shortened: as §2
[40] = tested on: Staphylococcus aureus; experiment: Antibacterial activity against methicillin-resistant Staphylococcus aureus C1 measured after overnight incubation by broth double-dilution method; type: functional; procedure, shortened: as §1
[41] = Cytotoxicity against HEK293 cells assessed as cell death at […] measured after 24 hrs by resazurin dye-based fluorescence analysis relative to untreated control; type: toxicity; details: human, hek293, 24 h

| SMILES | MIC [1] | MIC [2] | MIC [3] | MIC [4] | MIC [5] | MIC [6] | MIC [7] | MIC [8] | MIC [10] | MIC [11] | MIC [12] | MIC [13] | MIC [14] | MIC [15] | MIC [17] | MIC [18] | MIC [20] | MIC [22] | MIC [23] | MIC [24] | other results |
| --- | --- | --- | --- | --- | --- | --- | --- | --- | --- | --- | --- | --- | --- | --- | --- | --- | --- | --- | --- | --- | --- |
| CCCCCCn1sc2ccccc2c1=O | 3.9 µg/mL (≈ 16.6 µM) | 3.9 µg/mL (≈ 16.6 µM) | 2 µg/mL (≈ 8.5 µM) | 2 µg/mL (≈ 8.5 µM) | 3.9 µg/mL (≈ 16.6 µM) | 3.9 µg/mL (≈ 16.6 µM) | 3.9 µg/mL (≈ 16.6 µM) | 7.8 µg/mL (≈ 33.1 µM) | 3.9 µg/mL (≈ 16.6 µM) | 3.9 µg/mL (≈ 16.6 µM) | ≤ 0.25 µg/mL | 3.9 µg/mL (≈ 16.6 µM) | 7.8 µg/mL (≈ 33.1 µM) | 3.9 µg/mL (≈ 16.6 µM) | 3.9 µg/mL (≈ 16.6 µM) | 2 µg/mL (≈ 8.5 µM) | 2 µg/mL (≈ 8.5 µM) | 2 µg/mL (≈ 8.5 µM) | 3.9 µg/mL (≈ 16.6 µM) | 7.8 µg/mL (≈ 33.1 µM) | Activity [9]: Active; Activity [16]: Active; Activity [19]: Active; Activity [21]: Active; MIC [25]: 3.9 µg/mL (≈ 16.6 µM); MIC [26]: 3.9 µg/mL (≈ 16.6 µM); MIC [27]: 2 µg/mL (≈ 8.5 µM); MIC [28]: 3.9 µg/mL (≈ 16.6 µM); MIC [29]: 2 µg/mL (≈ 8.5 µM); MIC [30]: > 125 µg/mL; Activity [31]: Active; MIC [32]: 2 µg/mL (≈ 8.5 µM); MIC [33]: 7.8 µg/mL (≈ 33.1 µM); MIC [34]: 0.5 µg/mL (≈ 2.12 µM); MIC [35]: 7.8 µg/mL (≈ 33.1 µM); MIC [36]: 7.8 µg/mL (≈ 33.1 µM); MIC [37]: 3.9 µg/mL (≈ 16.6 µM); MIC [38]: > 125 µg/mL; MIC [39]: 3.9 µg/mL (≈ 16.6 µM); MIC [40]: 3.9 µg/mL (≈ 16.6 µM) |
| O=c1c2ccccc2sn1CCc1ccccc1 | 1 µg/mL (≈ 3.92 µM) | 2 µg/mL (≈ 7.83 µM) | 1 µg/mL (≈ 3.92 µM) | 1 µg/mL (≈ 3.92 µM) | 1 µg/mL (≈ 3.92 µM) | 2 µg/mL (≈ 7.83 µM) | 2 µg/mL (≈ 7.83 µM) | 3.9 µg/mL (≈ 15.3 µM) | 2 µg/mL (≈ 7.83 µM) | 3.9 µg/mL (≈ 15.3 µM) | 0.5 µg/mL (≈ 1.96 µM) | 2 µg/mL (≈ 7.83 µM) | 3.9 µg/mL (≈ 15.3 µM) | 2 µg/mL (≈ 7.83 µM) | 2 µg/mL (≈ 7.83 µM) | 1 µg/mL (≈ 3.92 µM) | 1 µg/mL (≈ 3.92 µM) | 2 µg/mL (≈ 7.83 µM) | 1 µg/mL (≈ 3.92 µM) | 2 µg/mL (≈ 7.83 µM) | MIC [25]: 2 µg/mL (≈ 7.83 µM); MIC [26]: 1 µg/mL (≈ 3.92 µM); Activity [41]: > 20%; MIC [27]: 1 µg/mL (≈ 3.92 µM); MIC [28]: 2 µg/mL (≈ 7.83 µM); MIC [29]: 2 µg/mL (≈ 7.83 µM); MIC [30]: > 125 µg/mL; MIC [32]: 1 µg/mL (≈ 3.92 µM); MIC [33]: 3.9 µg/mL (≈ 15.3 µM); MIC [34]: 0.5 µg/mL (≈ 1.96 µM); MIC [35]: 3.9 µg/mL (≈ 15.3 µM); MIC [36]: > 125 µg/mL; MIC [37]: 2 µg/mL (≈ 7.83 µM); MIC [38]: > 125 µg/mL; MIC [39]: 3.9 µg/mL (≈ 15.3 µM); MIC [40]: 2 µg/mL (≈ 7.83 µM) |
